According to ChEMBL document CHEMBL5724801, “EUbOPEN Chemogenomics Library - Multiplex” (2024):
Values joined by “and” are separate entries in the source; they are usually repeats but may differ in a detail not shown here. Equal values may be shown once.

Test system: U2OS
Experiment: Multiplex assay against U2OS
Assay type: toxicity, cell-based
Settings: human
Method in brief: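 Live cells were stained at seeding with Hoechst33342, BioTracker Green Microtubule Cytoskeleton Dye, MitoTracker Red and Annexin V Alexa Fluor 680. Following compound addition, they were imaged on a CQ1 microscope at 37°C and 5% CO2 and gated by CellPathfinder machine learning into Hoechst high-intensity objects or normal cells, with normal cells split into healthy, pyknosed or fragmented nuclei and pyknosed cells into mitotic or apoptotic. Tubulin, mitochondrial-mass and membrane-permeability phenotypes are per cents of healthy-nucleus cells.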

[1] = 12 h, 1 µM, compound concentration 1 uM
[2] = 12 h, 10 µM, compound concentration 10 uM
[3] = 24 h, 1 µM, compound concentration 1 uM
[4] = 24 h, 10 µM, compound concentration 10 uM
[5] = 48 h, 1 µM, compound concentration 1 uM
[6] = 48 h, 10 µM, compound concentration 10 uM

**Q.** How did the “Population Apoptotic (%)” value [1] turn out when `CN(C)CCCn1cc(C2=C(c3c[nH]c4ccccc34)C(=O)NC2=O)c2ccccc21` [GF-109203] was run?
**A.** 29.27% and 38.1%

**Q.** And the “Population Healthy Nuclei (%)” value [1]?
**A.** 87.6% and 71.08%

**Q.** And the “Population Hoechst High Intensity Objects (%)” value [1]?
**A.** 0%

**Q.** And the “Population Membrane Permeable-Phenotype (%)” value [1]?
**A.** 1.47% and 5.52%

**Q.** And the “Population Mitotic Cells (%)” value [1]?
**A.** 70.73% and 61.9%

**Q.** And the “Population Normal (%)” value [1]?
**A.** 100%

**Q.** What about the “Population Pyknosed Nuclei (%)” value [1] of the same molecule?
**A.** 10.59% and 10.29%

**Q.** And the “Population Tubulin-Different-Phenotype (%)” value [1]?
**A.** 1.77% and 1.38%

**Q.** And the “Total Cell Count” value [1]?
**A.** 387 and 204

**Q.** What about the “Population Apoptotic (%)” value [2] of the same molecule?
**A.** 35.21% and 37.14%

**Q.** And the “Population Fragmented Nuclei (%)” value [2]?
**A.** 1.16% and 5.8%

**Q.** And the “Population Healthy Nuclei (%)” value [2]?
**A.** 78.32% and 68.84%

**Q.** And the “Population Hoechst High Intensity Objects (%)” value [2]?
**A.** 0%

**Q.** And the “Population Membrane Permeable-Phenotype (%)” value [2]?
**A.** 49.08% and 62.11%

**Q.** And the “Population Mitotic Cells (%)” value [2]?
**A.** 64.79% and 62.86%

**Q.** What about the “Population Normal (%)” value [2] of the same molecule?
**A.** 100%

**Q.** What about the “Population Pyknosed Nuclei (%)” value [2] of the same molecule?
**A.** 20.52% and 25.36%

**Q.** What about the “Population Tubulin-Different-Phenotype (%)” value [2] of the same molecule?
**A.** 70.11% and 53.68%

**Q.** What about the “Total Cell Count” value [2] of the same molecule?
**A.** 346 and 138

**Q.** What about the “Population Apoptotic (%)” value [3] of the same molecule?
**A.** 38.98% and 53.33%

**Q.** And the “Population Healthy Nuclei (%)” value [3]?
**A.** 87.5% and 70.09%

**Q.** What about the “Population Hoechst High Intensity Objects (%)” value [3] of the same molecule?
**A.** 0.19% and 0%

**Q.** What about the “Population Membrane Permeable-Phenotype (%)” value [3] of the same molecule?
**A.** 1.34% and 5.49%

**Q.** What about the “Population Mitochondria Different-Phenotype (%)” value [3] of the same molecule?
**A.** 0% and 15.85%

**Q.** And the “Population Mitotic Cells (%)” value [3]?
**A.** 61.02% and 46.67%

**Q.** And the “Population Normal (%)” value [3]?
**A.** 99.81% and 100%

**Q.** And the “Population Pyknosed Nuclei (%)” value [3]?
**A.** 11.52% and 12.82%

**Q.** And the “Population Tubulin-Different-Phenotype (%)” value [3]?
**A.** 0.89% and 2.44%

**Q.** What about the “Total Cell Count” value [3] of the same molecule?
**A.** 513 and 234

**Q.** And the “Population Apoptotic (%)” value [4]?
**A.** 66.23% and 81.33%

**Q.** What about the “Population Fragmented Nuclei (%)” value [4] of the same molecule?
**A.** 2.13% and 6.99%

**Q.** And the “Population Healthy Nuclei (%)” value [4]?
**A.** 51.98% and 40.56%

**Q.** What about the “Population Hoechst High Intensity Objects (%)” value [4] of the same molecule?
**A.** 0%

**Q.** What about the “Population Membrane Permeable-Phenotype (%)” value [4] of the same molecule?
**A.** 35.67% and 50%

**Q.** And the “Population Mitotic Cells (%)” value [4]?
**A.** 33.77% and 18.67%

**Q.** What about the “Population Normal (%)” value [4] of the same molecule?
**A.** 100%

**Q.** And the “Population Pyknosed Nuclei (%)” value [4]?
**A.** 45.9% and 52.45%

**Q.** And the “Population Tubulin-Different-Phenotype (%)” value [4]?
**A.** 60.23% and 58.62%

**Q.** What about the “Total Cell Count” value [4] of the same molecule?
**A.** 329 and 143

**Q.** What about the “Population Apoptotic (%)” value [5] of the same molecule?
**A.** 41.25% and 46.51%

**Q.** What about the “Population Healthy Nuclei (%)” value [5] of the same molecule?
**A.** 88.82% and 68.86%

**Q.** What about the “Population Hoechst High Intensity Objects (%)” value [5] of the same molecule?
**A.** 0% and 0.34%

**Q.** And the “Population Membrane Permeable-Phenotype (%)” value [5]?
**A.** 1.36% and 5.03%

**Q.** What about the “Population Mitochondria Different-Phenotype (%)” value [5] of the same molecule?
**A.** 0% and 16.08%

**Q.** And the “Population Mitotic Cells (%)” value [5]?
**A.** 58.75% and 53.49%

**Q.** And the “Population Normal (%)” value [5]?
**A.** 100% and 99.66%

**Q.** What about the “Population Pyknosed Nuclei (%)” value [5] of the same molecule?
**A.** 8.77% and 14.88%

**Q.** And the “Population Tubulin-Different-Phenotype (%)” value [5]?
**A.** 0.99% and 3.02%

**Q.** And the “Population Apoptotic (%)” value [6]?
**A.** 86.32% and 90.65%

**Q.** What about the “Population Fragmented Nuclei (%)” value [6] of the same molecule?
**A.** 6.15% and 9.46%

**Q.** And the “Population Healthy Nuclei (%)” value [6]?
**A.** 28.62% and 18.24%

**Q.** And the “Population Hoechst High Intensity Objects (%)” value [6]?
**A.** 0.31% and 0%

**Q.** What about the “Population Mitochondria Different-Phenotype (%)” value [6] of the same molecule?
**A.** 24.73% and 55.56%

**Q.** What about the “Population Mitotic Cells (%)” value [6] of the same molecule?
**A.** 13.68% and 9.35%

**Q.** And the “Population Normal (%)” value [6]?
**A.** 99.69% and 100%

**Q.** What about the “Population Pyknosed Nuclei (%)” value [6] of the same molecule?
**A.** 65.23% and 72.3%

**Q.** And the “Population Tubulin-Different-Phenotype (%)” value [6]?
**A.** 63.44% and 37.04%

**Q.** What about the “Total Cell Count” value [6] of the same molecule?
**A.** 326 and 148
